For experiment [1], the target named is T1, Collagenase 3 (Homo sapiens, UniProt P45452). Put plainly: Inhibition of human full length recombinant MMP13 using triple-helical fTHP-15 as substrate at 40 uM after 4 hrs by FRET assay. Put shortly:
(§1)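 Inhibitors tested at 40 μM in a FRET assay with the triple-helical peptide substrate fTHP-15 (exosite-engaging), read as percent inhibition of enzyme activity. Enzyme levels: MMP-1 4 nM; MMP-2, MMP-9 and MMP-14 10 nM each; MMP-8 2 nM; MMP-13 2.3 nM.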

For the next experiment, the target named is T2, Interstitial collagenase (Homo sapiens, UniProt P03956).
T2 sequence (P03956 whole entry): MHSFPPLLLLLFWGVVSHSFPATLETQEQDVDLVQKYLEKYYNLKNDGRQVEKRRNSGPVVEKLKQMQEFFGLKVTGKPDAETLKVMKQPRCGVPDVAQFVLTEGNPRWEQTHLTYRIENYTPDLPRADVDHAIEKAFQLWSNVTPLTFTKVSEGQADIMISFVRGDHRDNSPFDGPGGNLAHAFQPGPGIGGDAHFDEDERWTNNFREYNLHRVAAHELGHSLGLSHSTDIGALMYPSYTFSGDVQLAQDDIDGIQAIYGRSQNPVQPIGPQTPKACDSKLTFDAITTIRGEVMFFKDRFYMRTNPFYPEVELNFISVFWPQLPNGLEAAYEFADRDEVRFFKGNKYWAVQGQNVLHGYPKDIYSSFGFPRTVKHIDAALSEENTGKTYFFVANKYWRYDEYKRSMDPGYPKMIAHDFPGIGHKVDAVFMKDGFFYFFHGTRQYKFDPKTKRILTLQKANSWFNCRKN
Put plainly: Inhibition of MMP1 expressed in Escherichia coli using triple-helical fTHP-15 as substrate after 4 hrs by FRET assay.

For experiment [2], the target named is T1, Collagenase 3. As to the kind of experiment: Noncompetitive inhibition of human full length recombinant MMP13 using triple-helical fTHP-15 as substrate by Lineweaver-Burk plot analysis. Put shortly: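 Single-inhibitor kinetic assay of MMP-13 hydrolysis of the FRET triple-helical peptide fTHP-15, which engages protease exosites. Run to obtain the inhibition constant (Ki) and the inhibition modality, following previously described methods.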

Experiment [3] concerns the target T3, Neutrophil collagenase (Homo sapiens, UniProt P22894). Put plainly: Inhibition of MMP8 expressed in CHO-K1 cells using triple-helical fTHP-15 as substrate after 4 hrs by FRET assay. Format: cell-based.
Target sequence in this assay (P22894 whole entry): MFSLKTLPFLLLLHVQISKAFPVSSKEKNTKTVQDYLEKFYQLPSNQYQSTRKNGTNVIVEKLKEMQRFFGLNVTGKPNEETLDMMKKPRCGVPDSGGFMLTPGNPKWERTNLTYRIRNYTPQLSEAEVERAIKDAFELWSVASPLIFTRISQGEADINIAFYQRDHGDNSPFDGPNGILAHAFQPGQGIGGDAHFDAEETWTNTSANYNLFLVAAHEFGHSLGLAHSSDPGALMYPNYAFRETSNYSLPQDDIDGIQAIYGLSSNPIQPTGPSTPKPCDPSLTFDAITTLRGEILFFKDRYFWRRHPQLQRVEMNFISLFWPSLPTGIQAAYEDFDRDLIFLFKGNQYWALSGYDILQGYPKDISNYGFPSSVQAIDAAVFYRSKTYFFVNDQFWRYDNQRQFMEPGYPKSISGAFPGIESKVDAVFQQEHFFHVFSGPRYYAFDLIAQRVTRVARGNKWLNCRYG
Experiment [4] has as its target Matrix metalloproteinase-14 (Homo sapiens) (UniProt P50281). As to the kind of experiment: Inhibition of MMP14 assessed as residual activity using Knight SSP as substrate at 100 uM after 1.5 to 4 hrs by spectrofluorometric analysis relative to control.
Experiment [5] concerns the target T4, Interstitial collagenase (Homo sapiens) (UniProt P03956).
T4 sequence (whole entry): T2 sequence (P03956 whole entry)
As to the kind of experiment: Inhibition of MMP1 expressed in Escherichia coli using triple-helical fTHP-15 as substrate at 40 uM after 4 hrs by FRET assay. In outline: as §1

Experiment [6] addresses T5, Matrix metalloproteinase-20 (Homo sapiens) (UniProt O60882).
T5 sequence (whole entry): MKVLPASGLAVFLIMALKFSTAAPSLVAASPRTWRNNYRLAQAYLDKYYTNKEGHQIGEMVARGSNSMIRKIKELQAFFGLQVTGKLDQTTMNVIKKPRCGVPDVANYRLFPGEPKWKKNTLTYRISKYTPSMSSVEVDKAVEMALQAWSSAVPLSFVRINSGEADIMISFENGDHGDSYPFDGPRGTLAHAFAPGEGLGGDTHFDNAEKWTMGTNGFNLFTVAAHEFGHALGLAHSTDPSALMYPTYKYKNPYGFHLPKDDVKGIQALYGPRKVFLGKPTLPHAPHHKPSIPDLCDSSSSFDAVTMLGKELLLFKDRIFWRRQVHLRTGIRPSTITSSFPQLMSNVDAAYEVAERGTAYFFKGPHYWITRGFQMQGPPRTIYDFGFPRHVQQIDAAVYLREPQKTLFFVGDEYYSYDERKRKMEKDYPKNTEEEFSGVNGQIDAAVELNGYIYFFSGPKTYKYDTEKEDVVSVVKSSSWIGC
Put plainly: Inhibition of MMP20 assessed as residual activity using Knight SSP as substrate at 100 uM after 1.5 to 4 hrs by spectrofluorometric analysis relative to control.

The target of experiment [7] is T3, Neutrophil collagenase. Put plainly: Inhibition of MMP8 expressed in CHO-K1 cells assessed as residual activity using Knight SSP as substrate at 100 uM after 1.5 to 4 hrs by spectrofluorometric analysis relative to control. Format: cell-based.
Target sequence in this assay (P22894 101-467 limits assumed): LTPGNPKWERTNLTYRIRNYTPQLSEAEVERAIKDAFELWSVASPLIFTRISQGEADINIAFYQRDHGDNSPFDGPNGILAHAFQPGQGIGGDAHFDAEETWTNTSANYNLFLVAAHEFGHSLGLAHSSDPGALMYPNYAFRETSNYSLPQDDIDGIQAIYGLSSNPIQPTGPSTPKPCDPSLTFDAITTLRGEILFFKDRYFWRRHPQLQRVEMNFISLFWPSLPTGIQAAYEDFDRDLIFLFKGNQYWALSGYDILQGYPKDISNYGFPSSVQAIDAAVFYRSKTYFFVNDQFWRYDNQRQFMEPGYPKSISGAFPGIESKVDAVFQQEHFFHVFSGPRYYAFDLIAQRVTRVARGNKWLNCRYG
For experiment [8], the target named is Disintegrin and metalloproteinase domain-containing protein 17 (Homo sapiens) (UniProt P78536). As to the kind of experiment: Inhibition of TACE at 40 uM.
The target in experiment [9] is Matrix metalloproteinase-9 (Homo sapiens) (UniProt P14780). As to the kind of experiment: Inhibition of recombinant MMP9 using triple-helical fTHP-15 as substrate at 40 uM after 4 hrs by FRET assay. In outline: as §1
The target of experiment [10] is Macrophage metalloelastase (Homo sapiens) (UniProt P39900). Put plainly: Inhibition of MMP12 assessed as residual activity using Knight SSP as substrate at 100 uM after 1.5 to 4 hrs by spectrofluorometric analysis relative to control.
The target of experiment [11] is 72 kDa type IV collagenase (Homo sapiens) (UniProt P08253). As to the kind of experiment: Inhibition of human MMP2 assessed as residual activity using Knight SSP as substrate at 100 uM after 1.5 to 4 hrs by spectrofluorometric analysis relative to control.
Experiment [12] deals with Matrix metalloproteinase-14 (Homo sapiens) (UniProt P50281). As to the kind of experiment: Inhibition of MMP14 using triple-helical fTHP-15 as substrate at 40 uM after 4 hrs by FRET assay. In outline:
as §1

Experiment [13] concerns the target T4, Interstitial collagenase (Homo sapiens). As to the kind of experiment: Inhibition of MMP1 expressed in Escherichia coli assessed as residual activity using Knight SSP as substrate at 100 uM after 1.5 to 4 hrs by spectrofluorometric analysis relative to control.
Experiment [14] addresses T3, Neutrophil collagenase. Put plainly: Inhibition of MMP8 expressed in CHO-K1 cells using triple-helical fTHP-15 as substrate at 40 uM after 4 hrs by FRET assay. Put shortly:
as §1
Target sequence in this assay (P22894 101-467 limits assumed): as above

Experiment [15] addresses 72 kDa type IV collagenase (Homo sapiens) (UniProt P08253). As to the kind of experiment: Inhibition of human MMP2 using triple-helical fTHP-15 as substrate at 40 uM after 4 hrs by FRET assay. In outline:
as §1

The target of experiment [16] is Stromelysin-1 (Homo sapiens) (UniProt P08254). Put plainly: Inhibition of MMP3 expressed in Escherichia coli assessed as residual activity using Knight SSP as substrate at 100 uM after 1.5 to 4 hrs by spectrofluorometric analysis relative to control.
Experiment [17] addresses T1, Collagenase 3. Put plainly: Inhibition of human full length recombinant MMP13 assessed as residual activity using Knight SSP as substrate at 100 uM after 1.5 to 4 hrs by spectrofluorometric analysis relative to control.

The values below come from ChEMBL document CHEMBL1938243, “Identification of novel, exosite-binding matrix metalloproteinase-13 inhibitor scaffolds” (Bioorg Med Chem Lett, 2011).

The source made the active and inactive calls. The calls are words filed in the database; no cut-off is given here.

Sequence of Disintegrin and metalloproteinase domain-containing protein 17 (Homo sapiens) (P78536 whole entry, the tested form may be a part): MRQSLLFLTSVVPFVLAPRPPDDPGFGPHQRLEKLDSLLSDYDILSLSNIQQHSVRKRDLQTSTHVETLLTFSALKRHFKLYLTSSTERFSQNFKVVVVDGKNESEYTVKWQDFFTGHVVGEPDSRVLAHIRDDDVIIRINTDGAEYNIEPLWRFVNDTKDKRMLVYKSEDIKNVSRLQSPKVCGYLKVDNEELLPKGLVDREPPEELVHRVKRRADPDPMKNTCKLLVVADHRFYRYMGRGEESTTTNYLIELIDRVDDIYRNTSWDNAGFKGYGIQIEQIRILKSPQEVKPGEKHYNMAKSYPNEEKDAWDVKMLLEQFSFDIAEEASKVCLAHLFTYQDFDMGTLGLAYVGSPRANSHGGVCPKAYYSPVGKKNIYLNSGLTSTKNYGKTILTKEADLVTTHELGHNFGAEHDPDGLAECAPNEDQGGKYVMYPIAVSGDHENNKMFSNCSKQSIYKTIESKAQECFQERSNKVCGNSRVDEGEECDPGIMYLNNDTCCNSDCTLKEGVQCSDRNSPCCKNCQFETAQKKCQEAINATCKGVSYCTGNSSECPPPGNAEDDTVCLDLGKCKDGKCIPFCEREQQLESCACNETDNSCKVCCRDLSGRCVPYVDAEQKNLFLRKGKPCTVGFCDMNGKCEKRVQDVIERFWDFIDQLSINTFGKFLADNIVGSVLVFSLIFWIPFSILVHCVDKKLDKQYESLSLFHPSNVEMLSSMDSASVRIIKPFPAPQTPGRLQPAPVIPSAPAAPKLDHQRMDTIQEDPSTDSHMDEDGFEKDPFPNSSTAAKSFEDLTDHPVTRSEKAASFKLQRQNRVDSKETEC
Sequence of Macrophage metalloelastase (Homo sapiens) (P39900 106-470 limits assumed): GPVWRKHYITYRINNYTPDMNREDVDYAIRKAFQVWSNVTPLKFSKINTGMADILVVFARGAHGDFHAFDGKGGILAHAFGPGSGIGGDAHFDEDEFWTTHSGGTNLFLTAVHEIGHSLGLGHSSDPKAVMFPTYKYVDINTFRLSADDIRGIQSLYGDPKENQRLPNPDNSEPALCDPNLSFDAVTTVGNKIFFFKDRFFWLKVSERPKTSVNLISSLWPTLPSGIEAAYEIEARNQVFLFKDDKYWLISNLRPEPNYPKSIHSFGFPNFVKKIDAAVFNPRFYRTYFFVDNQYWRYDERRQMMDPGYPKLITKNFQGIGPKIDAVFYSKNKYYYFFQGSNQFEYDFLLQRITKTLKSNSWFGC
Sequence of Stromelysin-1 (Homo sapiens) (P08254 100-477 limits assumed): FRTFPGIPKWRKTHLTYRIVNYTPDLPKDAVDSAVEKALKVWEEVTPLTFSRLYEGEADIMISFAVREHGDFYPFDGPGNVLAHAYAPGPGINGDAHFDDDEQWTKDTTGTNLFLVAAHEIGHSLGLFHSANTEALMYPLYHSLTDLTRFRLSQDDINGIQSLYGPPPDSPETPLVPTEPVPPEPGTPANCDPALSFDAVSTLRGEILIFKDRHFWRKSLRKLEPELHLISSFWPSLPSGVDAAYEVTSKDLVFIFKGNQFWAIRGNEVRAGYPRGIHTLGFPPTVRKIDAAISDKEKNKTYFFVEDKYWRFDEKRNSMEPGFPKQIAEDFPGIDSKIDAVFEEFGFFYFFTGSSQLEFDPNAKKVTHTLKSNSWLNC
Sequence of Matrix metalloproteinase-9 (Homo sapiens) (P14780 whole entry): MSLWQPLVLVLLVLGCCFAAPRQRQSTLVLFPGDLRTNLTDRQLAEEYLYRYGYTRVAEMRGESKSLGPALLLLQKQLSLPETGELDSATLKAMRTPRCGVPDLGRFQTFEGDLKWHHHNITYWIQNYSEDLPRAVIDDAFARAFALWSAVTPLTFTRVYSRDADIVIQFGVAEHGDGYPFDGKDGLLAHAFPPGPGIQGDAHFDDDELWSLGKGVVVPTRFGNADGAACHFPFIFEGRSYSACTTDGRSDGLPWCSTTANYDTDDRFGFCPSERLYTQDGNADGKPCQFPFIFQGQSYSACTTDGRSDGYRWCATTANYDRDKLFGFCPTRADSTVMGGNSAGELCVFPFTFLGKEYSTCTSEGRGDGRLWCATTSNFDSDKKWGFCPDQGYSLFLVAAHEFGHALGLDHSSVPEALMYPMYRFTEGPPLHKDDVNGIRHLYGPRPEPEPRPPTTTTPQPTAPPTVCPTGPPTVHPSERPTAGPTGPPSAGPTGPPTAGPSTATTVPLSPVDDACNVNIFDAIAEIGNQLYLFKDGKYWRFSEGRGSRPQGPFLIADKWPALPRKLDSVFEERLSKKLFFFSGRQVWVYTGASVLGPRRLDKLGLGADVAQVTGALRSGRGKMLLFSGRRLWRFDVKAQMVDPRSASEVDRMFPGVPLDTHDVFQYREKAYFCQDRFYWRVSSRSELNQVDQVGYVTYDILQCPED
Sequence of 72 kDa type IV collagenase (Homo sapiens) (P08253 110-660 limits assumed): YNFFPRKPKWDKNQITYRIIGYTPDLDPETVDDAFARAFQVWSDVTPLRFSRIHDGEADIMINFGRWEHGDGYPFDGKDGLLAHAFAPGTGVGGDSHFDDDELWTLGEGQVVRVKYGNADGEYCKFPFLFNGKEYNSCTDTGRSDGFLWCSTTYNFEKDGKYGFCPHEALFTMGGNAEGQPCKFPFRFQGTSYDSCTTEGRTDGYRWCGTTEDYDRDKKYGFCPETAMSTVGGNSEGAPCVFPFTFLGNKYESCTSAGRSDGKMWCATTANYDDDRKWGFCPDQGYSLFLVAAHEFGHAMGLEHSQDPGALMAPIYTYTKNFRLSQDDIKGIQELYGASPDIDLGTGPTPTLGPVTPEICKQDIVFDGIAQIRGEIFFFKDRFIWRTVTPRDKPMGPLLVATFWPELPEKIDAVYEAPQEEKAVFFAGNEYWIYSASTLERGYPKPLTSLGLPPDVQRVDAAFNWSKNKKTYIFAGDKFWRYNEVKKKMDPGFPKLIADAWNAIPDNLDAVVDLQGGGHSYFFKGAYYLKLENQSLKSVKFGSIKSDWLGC

Consider `Oc1nc(SCc2ccc(Cl)cc2)nc2ccsc12`, for which the inhibition on Collagenase 3 [1] is 36.6%.
Still for that read-out and setting: for `Cc1cc(=O)[nH]c(SCc2ccc(Cl)cc2)n1` the value was 32.9%; for `Nc1cc(O)nc(SCc2ccc(Cl)cc2)n1`, 37%; for `O=c1[nH]c(SCc2ccc(Cl)cc2)nc(O)c1Cc1ccccc1`, “inactive”.
Regarding `Cc1ccc(CSc2nc3c(c(=O)[nH]2)CCC3)cc1`, the IC50 against Interstitial collagenase and against Neutrophil collagenase [3] was more than 40 µM in each case. The Ki on Collagenase 3 [2] is 0.824 µM.
Take `COC(=O)c1ccc(CSc2nc3c(c(=O)[nH]2)CCC3)cc1`: the IC50 at Interstitial collagenase and against Neutrophil collagenase [3] was more than 40 µM in each case. For the same compound, the Activity in [4] was 104%; in experiment [6], 96.4%; on Neutrophil collagenase [7], 93.8%; in [10] it was 80.6%; in [11], 84.7%; in experiment [13], 102%. In addition, the figures for the Activity (in experiment [16]; on Collagenase 3 [17]) were 100% and 35.1%, respectively. Besides, the inhibition on Collagenase 3 [1] amounted to 61%; in [5], 0%; in experiment [9], 16%; in experiment [12], 31%; against Neutrophil collagenase [14] it was 8%; in experiment [15], 26%. Also, the inhibition result in experiment [8] was “inactive”. Besides, on Collagenase 3 [2], the Ki came out at 1.53 µM.
As for `O=c1[nH]c(SCCCc2ccccc2)nc2c1CCC2`, the inhibition at Collagenase 3 [1] turned out to be 7.2%.
Take `Cc1cccc(CSc2nc3c(c(=O)[nH]2)CCC3)c1`: on Collagenase 3 [1], the inhibition came out at 45.2%.
For the compound `CCCc1cc(O)nc(SCc2ccc(Cl)cc2)n1`, the inhibition entry at Collagenase 3 [1] is “inactive”.
Turning to `Cc1ccc(CSc2nc(O)c3c(n2)CCC3)cc1`, the Activity turned out to be 100% in [4]; 101% in experiment [6]; 106% on Neutrophil collagenase [7]; 77.3% in experiment [10]; 97.6% in experiment [11]; 106% in experiment [13]. The Activity in experiment [16] is 100%; on Collagenase 3 [17], 38.6%. For the same compound, the inhibition at Collagenase 3 [1] was 67%; in experiment [5], 0%; in [9], 7%; in experiment [12], 20%; against Neutrophil collagenase [14] it was 0%; in [15] it was 19%. In [8], the inhibition entry is “inactive”.
Regarding `CC(=O)Nc1c(O)nc(SCc2ccc(Cl)cc2)nc1O`, at Collagenase 3 [1], the inhibition entry was “inactive”.
Turning to `O=c1[nH]c(SCc2ccc(Cl)cc2)nc2c1C(Cc1ccccc1)CC2` (stereo not given), the inhibition at Collagenase 3 [1] came out at 37.7%.
On the same count and under the same terms, for `O=c1[nH]c(SCc2coc(-c3cccc(Cl)c3)n2)nc2c1CCC2` the value was “inactive”; for `O=C(CSc1nc2c(c(=O)[nH]1)C(Cc1ccccc1)CC2)c1ccccc1` (stereo not given), 16%; for `O=S(=O)(Nc1cc(O)nc(SCc2ccc(Cl)cc2)n1)c1ccccc1`, 31.2%.
For `Oc1nc(SCc2ccc(Cl)cc2)nc2ccccc12`, the inhibition entry at Collagenase 3 [1] is “inactive”.
As for `Oc1nc(SCc2ccc(Cl)cc2)nc2c1CCC2`, the half-inhibitory concentration (IC50) at Interstitial collagenase and on Neutrophil collagenase [3] was more than 40 µM each time. In addition, the Activity in experiment [4] was 107%; in experiment [6], 105%; on Neutrophil collagenase [7], 81.7%; in [10], 91.6%; in [11], 83%; in experiment [13] it was 92.7%. In addition, the values for the Activity (in experiment [16]; on Collagenase 3 [17]) were 96% and 44%, respectively. Besides, the inhibition at Collagenase 3 [1] was determined as 49.1%; in [5], 0%; in [9], 10%; in [12] it was 22%; at Neutrophil collagenase [14], 17%; in [15], 25%. Besides, in experiment [8], the inhibition result was “inactive”. In addition, the Ki at Collagenase 3 [2] is 3.8 µM.
Turning to `O=c1[nH]c(SCCc2ccccc2)nc2c1CCC2`, the inhibition at Collagenase 3 [1] came out at 7.7%.
As to `Cc1ccccc1S(=O)(=O)Nc1cc(=O)[nH]c(SCc2ccc(Cl)cc2)n1`, the inhibition at Collagenase 3 [1] was determined as 30.5%.
On the same count and under the same terms, for `CS(=O)(=O)c1ccc(CSc2nc3c(c(=O)[nH]2)CCC3)cc1` the value was 46.7%; for `Oc1[nH]c(SCc2ccc(Cl)cc2)nc2nncc1-2`, “inactive”; for `O=c1[nH]c(SCc2ccc(OC(F)(F)F)cc2)nc2c1CCC2`, 34.4%.
On the same count and under the same terms, for `O=C(CSc1nc2c(c(=O)[nH]1)CCC2)c1ccccc1` the value was “inactive”; for `C#CCSc1nc2c(c(=O)[nH]1)CCC2`, 10.3%; for `Cc1cccc(CSc2nc(O)c3c(n2)CCCC3)c1`, “inactive”.
Regarding `O=C(O)c1ccc(CSc2nc3c(c(=O)[nH]2)CCC3)cc1`, the inhibition at Collagenase 3 [1] is 2.2%.
As to `CCCCSc1nc(O)c2c(n1)CCC2`, on Collagenase 3 [1], the inhibition was determined as 17.1%.
Turning to `Cc1nc(SCc2ccc(Br)cc2)nc(O)c1C`, the inhibition amounted to 55.8% on Collagenase 3 [1] and 20% against Neutrophil collagenase [14].
Take `Cc1oc(-c2cccc(Cl)c2)cc1CSc1nc2c(c(=O)[nH]1)CCC2`: the inhibition entry at Collagenase 3 [1] was “inactive”.

Broadly, the inhibition is the relative decrease from the control value, in per cent. As a reminder, the IC50 is the concentration at which inhibition is half-maximal. Read a high IC50 as a need for much substance. By Ki is commonly meant the dissociation constant of the complex between target and ligand, obtained from inhibition or displacement.
